One block for each compound: values may come before it.
Key:
[1] = Displacement of [3H]resveratrol from Sprague-Dawley rat brain plasma membranes after 1 hr by beta counting method; assay type: cell membranes
[2] = Cytotoxicity against human MML1 cells assessed as decrease in cell viability after 48 hrs by MTT assay; assay type: functional, cell-based
MDA-MB-231 [3] = assay: Cytotoxicity against human MDA-MB-231 cells assessed as cell viability at 16 uM after 48 hrs by MTT assay; assay type: functional; details: MDA-MB-231, 48 h, read-out: Activity
A549 [4] = assay: Cytotoxicity against human A549 cells assessed as cell viability at 16 uM after 48 hrs by MTT assay; assay type: functional; details: A549, 48 h, read-out: Activity
COLO 201 [5] = assay: Cytotoxicity against human COLO201 cells assessed as cell viability at 16 uM after 48 hrs by MTT assay; assay type: functional; details: COLO 201, 48 h, read-out: Activity
[6] = Plasma concentration in mouse at 100 mg/kg, po at 60 mins by LC-MS/MS method; assay type: ADME, organism-based
Procedure, shortened: (§1)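 For IV dosing, compound dissolved in DMSO:ethanol (2:1), total volume no more than 30 μL. For oral dosing, compound given in a self-microemulsifying delivery system (60% surfactant, emulsifier OP:Cremophor EL 1:1; 30% PEG 400; 10% ethyl oleate), total volume no more than 100 μL. Plasma levels measured by previously described methods.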

COLO 201 [7] = assay: Cytotoxicity against human COLO201 cells assessed as decrease in cell viability after 48 hrs by trypan blue exclusion and LDH release; details: COLO 201, 48 h
NCI-H460 [8] = assay: Cytotoxicity against human NCI-H460 cells assessed as decrease in cell viability after 48 hrs by MTT assay; assay type: functional, cell-based; details: NCI-H460, 48 h
[9] = Cytotoxicity against human MML1 cells assessed as cell viability at 16 uM after 48 hrs by MTT assay; assay type: functional; details: read-out: Activity
U-87 MG [10] = assay: Cytotoxicity against human U87 cells assessed as cell viability at 16 uM after 48 hrs by MTT assay; assay type: functional, U-87MG ATCC; details: read-out: Activity
[11] = Plasma concentration in mouse at 10 mg/kg, iv at 60 mins by LC-MS/MS method; assay type: ADME, organism-based; procedure, shortened: as §1
NCI-H460 [12] = assay: Cytotoxicity against human NCI-H460 cells assessed as cell viability at 16 uM after 48 hrs by MTT assay; assay type: functional; details: NCI-H460, 48 h, read-out: Activity
[13] = Cmax in mouse at 10 mg/kg, iv by LC-MS/MS method; assay type: ADME, organism-based; design: dose 10 mg/kg, route intravenous; details: in vivo
Procedure, shortened: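 Mouse iv dosing used polyphenol dissolved in DMSO:ethanol (2:1), with total injected volume never above 30 μL. Plasma levels were measured by previously described methods.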

LN-229 [14] = assay: Cytotoxicity against human LN229 cells assessed as decrease in cell viability after 48 hrs by trypan blue exclusion and LDH release; details: LN-229, 48 h
PANC-1 [15] = assay: Cytotoxicity against human PANC1 cells assessed as cell viability at 16 uM after 48 hrs by MTT assay; assay type: functional; details: PANC-1, 48 h, read-out: Activity
A549 [16] = assay: Cytotoxicity against human A549 cells assessed as decrease in cell viability after 48 hrs by trypan blue exclusion and LDH release; details: A549, 48 h
U-87 MG [17] = assay: Cytotoxicity against human U87 cells assessed as decrease in cell viability after 48 hrs by trypan blue exclusion and LDH release
BXPC-3 [18] = assay: Cytotoxicity against human BxPC3 cells assessed as decrease in cell viability after 48 hrs by MTT assay; assay type: functional, cell-based; details: BXPC-3, 48 h
SK-MEL-2 [19] = assay: Cytotoxicity against human SK-MEL-2 cells assessed as decrease in cell viability after 48 hrs by MTT assay; assay type: functional, cell-based; details: SK-MEL-2, 48 h
SK-MEL-2 [20] = assay: Cytotoxicity against human SK-MEL-2 cells assessed as cell viability at 16 uM after 48 hrs by MTT assay; assay type: functional; details: SK-MEL-2, 48 h, read-out: Activity
BXPC-3 [21] = assay: Cytotoxicity against human BxPC3 cells assessed as cell viability at 16 uM after 48 hrs by MTT assay; assay type: functional; details: BXPC-3, 48 h, read-out: Activity
[22] = Tmax in mouse at 10 mg/kg, iv by LC-MS/MS method; assay type: ADME, organism-based; details: in vivo; procedure, shortened: as §1
T47D [23] = assay: Cytotoxicity against human T47D cells assessed as cell viability at 16 uM after 48 hrs by MTT assay; assay type: functional; details: read-out: Activity
LN-229 [24] = assay: Cytotoxicity against human LN229 cells assessed as cell viability at 16 uM after 48 hrs by MTT assay; assay type: functional; details: LN-229, 48 h, read-out: Activity
PANC-1 [25] = assay: Cytotoxicity against human PANC1 cells assessed as decrease in cell viability after 48 hrs by MTT assay; assay type: functional, cell-based; details: PANC-1, 48 h
Lipid bilayer = assay: Induction of DOPC/n-decane bilayer property changes assessed as concentration required to double gramicidin-induced quencher influx rate by […]
HT-29 [26] = assay: Cytotoxicity against human HT-29 cells assessed as cell viability at 16 uM after 48 hrs by MTT assay; assay type: functional; details: HT-29, 48 h, read-out: Activity
[27] = Tmax in mouse at 100 mg/kg, po by HPLC method; assay type: ADME, organism-based; details: in vivo
Procedure, shortened: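 Given orally in a self-microemulsifying delivery system (60% surfactant, emulsifier OP:Cremophor EL 1:1; 30% PEG 400 cosurfactant; 10% ethyl oleate oil), total volume no more than 100 μL. Plasma levels measured by previously described methods.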

T47D [28] = assay: Cytotoxicity against human T47D cells assessed as decrease in cell viability after 48 hrs by trypan blue exclusion and LDH release
HT-29 [29] = assay: Cytotoxicity against human HT-29 cells assessed as decrease in cell viability after 48 hrs by trypan blue exclusion and LDH release; details: HT-29, 48 h
MDA-MB-231 [30] = assay: Cytotoxicity against human MDA-MB-231 cells assessed as decrease in cell viability after 48 hrs by trypan blue exclusion and LDH release; details: MDA-MB-231, 48 h
[31] = Cmax in mouse at 100 mg/kg, po by HPLC method; assay type: ADME, organism-based; design: dose 100 mg/kg, route oral; details: in vivo
Procedure, shortened: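 For oral dosing, polyphenol was dissolved in a self-microemulsifying delivery system: 60% surfactant (emulsifier OP:Cremophor EL 1:1), 30% cosurfactant (PEG 400) and 10% oil (ethyl oleate). Total volume given was never above 100 μL. Plasma levels were quantified by previously described methods.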

- Ki [1]: 0.025 to 0.045 µM
Structure (SMILES): O=C(O[C@@H]1Cc2c(O)cc(O)cc2O[C@@H]1c1ccc(O)c(O)c1)c1cc(O)c(O)c(O)c1 [EPICATECHIN GALLATE]

- Ki [1]: 0.102 µM
- concentration at 1 h [6]: < 1 µM
- concentration at 1 h [11]: < 1 µM
- Cmax [13]: 32 µM
- Tmax [22]: 5 min
- Activity (Lipid bilayer): 11.3 µM
- Tmax [27]: 10 min
- Cmax [31]: 11 µM
Structure (SMILES): Oc1ccc(/C=C/c2cc(O)cc(O)c2)cc1 [RESVERATROL]
- IC50 [2]: 12 µM
- viability at 16 µM (MDA-MB-231 [3]): 95%
- viability at 16 µM (A549 [4]): 93%
- viability at 16 µM (COLO 201 [5]): 96%
- IC50 (COLO 201 [7]): 37 µM
- IC50 (NCI-H460 [8]): 12 µM
- viability at 16 µM [9]: 94%
- viability at 16 µM (U-87 MG [10]): 99%
- viability at 16 µM (NCI-H460 [12]): 94%
- IC50 (LN-229 [14]): 11 µM
- viability at 16 µM (PANC-1 [15]): 105%
- IC50 (A549 [16]): 16 µM
- IC50 (U-87 MG [17]): 20 µM
- IC50 (BXPC-3 [18]): 14 µM
- IC50 (SK-MEL-2 [19]): 14 µM
- viability at 16 µM (SK-MEL-2 [20]): 95%
- viability at 16 µM (BXPC-3 [21]): 98%
- viability at 16 µM (T47D [23]): 99%
- viability at 16 µM (LN-229 [24]): 102%
- IC50 (PANC-1 [25]): 39 µM
- viability at 16 µM (HT-29 [26]): 98%
- IC50 (T47D [28]): 25 µM
- IC50 (HT-29 [29]): 27 µM
- IC50 (MDA-MB-231 [30]): 15 µM

From ChEMBL document CHEMBL4184147, “Polyphenolic Phytochemicals in Cancer Prevention and Therapy: Bioavailability versus Bioefficacy” (J Med Chem, 2017)
